Calls of active or inactive are those of the source. The calls are words filed in the database; no cut-off is given here.
Legend:
[1] = test system: Histone-lysine N-methyltransferase PRDM9 (Homo sapiens), Q9NQV7 [UNDEFINED MUTATION]; assay: Inhibition of PRDM9 mutant (unknown origin) expressed in […] cells assessed as reduction in H3k4me3 expression at TSS region of endogenous chromatin at 2.5 to 10 uM measured after 48 hrs by ChIP qPCR analysis; assay type: cell-based; details: HEK293T, dose 2.5-10 µM
Sequence of Histone-lysine N-methyltransferase PRDM9 (Homo sapiens), Q9NQV7 [UNDEFINED MUTATION] (Q9NQV7 whole entry, looked up, change not shown): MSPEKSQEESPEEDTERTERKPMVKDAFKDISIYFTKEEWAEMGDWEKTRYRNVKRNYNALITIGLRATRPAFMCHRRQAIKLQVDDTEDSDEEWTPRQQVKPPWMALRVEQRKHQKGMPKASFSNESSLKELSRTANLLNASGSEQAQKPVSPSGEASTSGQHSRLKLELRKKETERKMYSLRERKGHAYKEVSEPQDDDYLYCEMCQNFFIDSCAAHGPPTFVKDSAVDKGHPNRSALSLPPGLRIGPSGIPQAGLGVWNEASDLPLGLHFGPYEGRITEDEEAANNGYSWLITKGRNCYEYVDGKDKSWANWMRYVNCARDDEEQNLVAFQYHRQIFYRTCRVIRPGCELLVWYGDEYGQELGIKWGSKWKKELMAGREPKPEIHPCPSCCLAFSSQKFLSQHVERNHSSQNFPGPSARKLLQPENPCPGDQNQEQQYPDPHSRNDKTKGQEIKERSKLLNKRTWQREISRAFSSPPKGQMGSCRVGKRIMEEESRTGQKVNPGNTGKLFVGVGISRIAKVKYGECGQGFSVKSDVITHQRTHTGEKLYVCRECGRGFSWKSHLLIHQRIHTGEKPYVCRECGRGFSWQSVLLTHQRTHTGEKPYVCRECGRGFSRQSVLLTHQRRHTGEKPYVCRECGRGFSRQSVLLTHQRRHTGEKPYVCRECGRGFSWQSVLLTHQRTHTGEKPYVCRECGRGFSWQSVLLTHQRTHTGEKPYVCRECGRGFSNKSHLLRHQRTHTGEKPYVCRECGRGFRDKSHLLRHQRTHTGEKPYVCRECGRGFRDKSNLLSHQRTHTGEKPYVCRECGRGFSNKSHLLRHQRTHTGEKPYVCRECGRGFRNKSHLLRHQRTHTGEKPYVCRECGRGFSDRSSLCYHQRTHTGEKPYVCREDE
Outline: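 HEK293T cells transfected with empty vector, wild-type or catalytically dead PRDM9 and treated with 0.1% DMSO or compound for 48 h; formaldehyde fixed, sonicated chromatin (50 μg) immunoprecipitated with anti-H3K4me3 or anti-H3; qPCR at PRDM9-bound and control loci; mean ± s.d. of technical replicates, representative of two experiments.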

[2] = molecular target: Muscarinic acetylcholine receptor M2 (Homo sapiens) (UniProt P08172); assay: Antagonist activity against muscarinic M2 receptor (unknown origin) by Glo Sensor assay; assay type: functional
Sequence of Muscarinic acetylcholine receptor M2 (Homo sapiens) (P08172 whole entry): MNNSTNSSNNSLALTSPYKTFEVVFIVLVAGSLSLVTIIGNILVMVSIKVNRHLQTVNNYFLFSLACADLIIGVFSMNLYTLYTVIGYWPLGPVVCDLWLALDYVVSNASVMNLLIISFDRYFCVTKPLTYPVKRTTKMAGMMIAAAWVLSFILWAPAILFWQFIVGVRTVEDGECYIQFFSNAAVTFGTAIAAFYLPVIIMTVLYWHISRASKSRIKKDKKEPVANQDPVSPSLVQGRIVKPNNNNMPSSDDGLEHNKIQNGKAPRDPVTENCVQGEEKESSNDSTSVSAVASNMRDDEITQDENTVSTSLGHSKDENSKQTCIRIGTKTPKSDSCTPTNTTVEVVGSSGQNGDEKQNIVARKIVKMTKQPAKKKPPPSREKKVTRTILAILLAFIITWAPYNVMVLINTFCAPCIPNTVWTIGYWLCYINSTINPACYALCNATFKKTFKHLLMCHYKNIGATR

HCC1806 = assay: Cytotoxicity against human HCC1806 cells at upto 30 uM measured for 3 to 6 days by celltiter glo assay; assay type: functional, cell-based; details: time 3-6 day
[3] = molecular target: Histone-lysine N-methyltransferase PRDM7 (Homo sapiens) (UniProt Q9NQW5); assay: Binding affinity to PRDM7 (unknown origin) assessed as thermal stability by measuring change in melting temperature at 250 uM by SYPRO orange dye based differential scanning fluorimetry
Sequence of Histone-lysine N-methyltransferase PRDM7 (Homo sapiens) (Q9NQW5 whole entry): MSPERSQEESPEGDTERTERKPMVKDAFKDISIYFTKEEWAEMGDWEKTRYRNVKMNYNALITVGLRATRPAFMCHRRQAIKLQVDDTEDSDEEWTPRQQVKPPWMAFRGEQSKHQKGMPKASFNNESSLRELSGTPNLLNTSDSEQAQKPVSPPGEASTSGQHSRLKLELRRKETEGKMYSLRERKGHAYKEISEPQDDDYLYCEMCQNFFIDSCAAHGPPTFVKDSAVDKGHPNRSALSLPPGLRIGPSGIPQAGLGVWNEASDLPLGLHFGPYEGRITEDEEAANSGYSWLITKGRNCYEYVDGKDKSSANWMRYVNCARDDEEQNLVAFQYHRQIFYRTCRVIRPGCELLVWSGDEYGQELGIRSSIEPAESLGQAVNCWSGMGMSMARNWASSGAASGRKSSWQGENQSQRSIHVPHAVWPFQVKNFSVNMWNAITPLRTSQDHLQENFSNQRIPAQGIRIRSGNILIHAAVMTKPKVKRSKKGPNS
Outline: (§1)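 DSF with 250 μM compound; proteins at 0.02 mg mL⁻¹ final in 0.1 M HEPES pH 7.5, 150 mM NaCl with 2 mM SAM; ΔTm (Tm ligand − Tm apo) above 2 °C taken as binding.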

[4] = molecular target: Histone-lysine N-methyltransferase PRDM9 (Homo sapiens) (UniProt Q9NQV7); assay: Inhibition of PRDM9 (unknown origin) in presence of SAH
Sequence of Histone-lysine N-methyltransferase PRDM9 (Homo sapiens) (Q9NQV7 whole entry, the tested form may be a part): as the sequence (Q9NQV7 whole entry, looked up, change not shown) above

[5] = molecular target: Alpha-2B adrenergic receptor (Homo sapiens) (UniProt P18089); assay: Agonist activity at adrenergic alpha 2b receptor (unknown origin) by Glo Sensor assay; assay type: functional
Sequence of Alpha-2B adrenergic receptor (Homo sapiens) (P18089 whole entry): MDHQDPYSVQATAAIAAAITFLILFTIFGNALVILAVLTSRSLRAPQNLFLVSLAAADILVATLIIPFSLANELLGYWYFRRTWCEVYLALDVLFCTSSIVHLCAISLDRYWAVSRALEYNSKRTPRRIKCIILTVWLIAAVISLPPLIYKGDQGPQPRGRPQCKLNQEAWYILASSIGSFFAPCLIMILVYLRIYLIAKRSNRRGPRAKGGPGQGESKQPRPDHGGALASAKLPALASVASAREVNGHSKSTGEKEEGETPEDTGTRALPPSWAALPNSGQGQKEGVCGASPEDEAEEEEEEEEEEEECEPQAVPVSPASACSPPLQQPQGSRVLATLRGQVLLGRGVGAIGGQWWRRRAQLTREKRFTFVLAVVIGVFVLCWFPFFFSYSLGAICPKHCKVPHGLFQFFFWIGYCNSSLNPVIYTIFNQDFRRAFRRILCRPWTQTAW

MDA-MB-436 = assay: Cytotoxicity against human MDA-MB-436 cells at upto 30 uM measured for 3 to 6 days by celltiter glo assay; assay type: functional, cell-based; details: time 3-6 day
SK-MM-2 = assay: Cytotoxicity against human SK-MM-2 cells at upto 30 uM measured for 3 to 6 days by celltiter glo assay; assay type: functional, cell-based; details: time 3-6 day
HEK-293T [6] = assay: Cytotoxicity against HEK293T cells at 10 uM measured after 4 days by IncuCyte zoom live-cell imaging analysis; assay type: toxicity, cell-based; details: human, 96 h, time 4 day
HEK-293T [7] = assay: Cytotoxicity against HEK293T cells at 10 uM measured after 24 hrs by IncuCyte zoom live-cell imaging analysis; assay type: toxicity, cell-based; details: human
Outline: (§2)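 HEK293T cells seeded, treated next day with compound for 1 day; cell number counted by live-cell imaging after Vybrant DyeCycle Green staining; mean ± sd, n = 3.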

[8] = molecular target: Mu-type opioid receptor (Homo sapiens) (UniProt P35372); assay: Agonist activity at MOR receptor (unknown origin) by Glo Sensor assay; assay type: functional
Sequence of Mu-type opioid receptor (Homo sapiens) (P35372 whole entry): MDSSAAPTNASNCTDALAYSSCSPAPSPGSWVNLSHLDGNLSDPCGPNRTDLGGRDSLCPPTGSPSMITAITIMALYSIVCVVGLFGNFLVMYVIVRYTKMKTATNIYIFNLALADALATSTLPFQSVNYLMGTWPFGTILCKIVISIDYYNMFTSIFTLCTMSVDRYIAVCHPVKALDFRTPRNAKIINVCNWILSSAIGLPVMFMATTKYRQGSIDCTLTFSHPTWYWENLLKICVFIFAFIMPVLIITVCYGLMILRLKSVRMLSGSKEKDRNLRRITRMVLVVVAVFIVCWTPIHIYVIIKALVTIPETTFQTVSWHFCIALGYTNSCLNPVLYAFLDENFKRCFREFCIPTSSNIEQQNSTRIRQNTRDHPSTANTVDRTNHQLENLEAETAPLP

[9] = molecular target: Histamine H3 receptor (Homo sapiens) (UniProt Q9Y5N1); assay: Agonist activity at Histamine H3 (unknown origin) by Glo Sensor assay; assay type: functional
Sequence of Histamine H3 receptor (Homo sapiens) (Q9Y5N1 whole entry): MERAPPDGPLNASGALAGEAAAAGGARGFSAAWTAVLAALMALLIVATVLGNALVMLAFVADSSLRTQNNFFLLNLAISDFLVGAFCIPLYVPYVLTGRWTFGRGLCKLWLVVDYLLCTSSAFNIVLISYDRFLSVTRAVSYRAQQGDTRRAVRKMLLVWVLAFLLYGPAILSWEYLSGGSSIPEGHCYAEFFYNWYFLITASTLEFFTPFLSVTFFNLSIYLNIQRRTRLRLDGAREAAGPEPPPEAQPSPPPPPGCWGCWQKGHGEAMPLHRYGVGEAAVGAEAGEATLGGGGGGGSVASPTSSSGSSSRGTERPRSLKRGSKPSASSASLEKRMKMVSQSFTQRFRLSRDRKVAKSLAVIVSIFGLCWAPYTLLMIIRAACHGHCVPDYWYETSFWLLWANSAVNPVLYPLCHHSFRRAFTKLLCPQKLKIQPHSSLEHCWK

[10] = molecular target: Mu-type opioid receptor (Homo sapiens) (UniProt P35372); assay: Antagonist activity against MOR receptor (unknown origin) by Glo Sensor assay; assay type: functional
CAL-85-1 = assay: Cytotoxicity against human CAL-85-1 cells at upto 30 uM measured for 3 to 6 days by celltiter glo assay; assay type: functional, cell-based; details: time 3-6 day
MCF7 = assay: Cytotoxicity against human MCF7 cells assessed as reduction in cell viability at 10 uM measured on day 5 by IncuCyte zoom live-cell imaging analysis; assay type: functional, cell-based; details: time 5.0 day
Outline: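 MCF7 cells seeded, treated next day with 10 μM compound in a 5-day proliferation assay; cell number counted by live-cell imaging after Vybrant DyeCycle Green staining.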

Spermatocyte [11] = assay: Induction of meiotic defect in wild type mouse spermatocyte assessed as non homologous synapsis by SYCP1/SYCP3 staining based immunofluorescence assay; assay type: functional, cell-based
RPMI-8226 = assay: Cytotoxicity against human RPMI-8226 cells at upto 30 uM measured for 3 to 6 days by celltiter glo assay; assay type: functional, cell-based; details: time 3-6 day
[12] = molecular target: Histone-lysine N-methyltransferase PRDM9 (Homo sapiens) (UniProt Q9NQV7); assay: Inhibition of FLAG tagged PRDM9 transfected in HEK293T cells assessed as reduction in trimethylation of ectopic H3K4 measured after 20 hrs by Western blot analysis; assay type: cell-based; details: dose <= 10.0 µM
[13] = molecular target: Histone-lysine N-methyltransferase PRDM9 (Homo sapiens) (UniProt Q9NQV7); assay: Inhibition of FLAG tagged PRDM9 transfected in HEK293T cells assessed as reduction in trimethylation of endogenous H3K4 measured after 20 hrs by Western blot analysis; assay type: cell-based; details: dose <= 10.0 µM
[14] = molecular target: Muscarinic acetylcholine receptor M2 (Homo sapiens) (UniProt P08172); assay: Agonist activity at muscarinic M2 receptor (unknown origin) by Glo Sensor assay; assay type: functional
Spermatocyte [15] = assay: Induction of meiotic defect in wild type mouse spermatocyte assessed as effect on paring of chromosomal homolog by SYCP1/SYCP3 staining based immunofluorescence assay; assay type: functional, cell-based
[16] = molecular target: Histone-lysine N-methyltransferase PRDM9 (Homo sapiens) (UniProt Q9NQV7); assay: Inhibition of PRDM9 (unknown origin) at 1 to 10 uM; details: dose 1-10 µM
HEK-293T [17] = assay: Cytotoxicity against HEK293T cells at 3 uM measured after 4 days by IncuCyte zoom live-cell imaging analysis; assay type: toxicity, cell-based; details: human, 96 h, time 4 day
[18] = molecular target: Histone-lysine N-methyltransferase PRDM9 (Homo sapiens) (UniProt Q9NQV7); assay: Inhibition of FLAG tagged PRDM9 transfected in human MCF7 cells cotransfected with H3-GFP assessed as inhibition of trimethylation H3K4 at upto 10 uM measured after 20 hrs by Western blot analysis; assay type: cell-based
HEK-293T [19] = assay: Cytotoxicity against HEK293T cells at 3 uM measured after 24 hrs by IncuCyte zoom live-cell imaging analysis; assay type: toxicity, cell-based; details: human; outline: as §2
HCC1143 = assay: Cytotoxicity against human HCC1143 cells at upto 30 uM measured for 3 to 6 days by celltiter glo assay; assay type: functional, cell-based; details: time 3-6 day
[20] = molecular target: Histone-lysine N-methyltransferase PRDM9 (Homo sapiens) (UniProt Q9NQV7); assay: Binding affinity to PRDM9 (unknown origin) assessed as thermal stability by measuring change in melting temperature at 250 uM by SYPRO orange dye based differential scanning fluorimetry; outline: as §1
[21] = molecular target: Histone-lysine N-methyltransferase PRDM9 (Homo sapiens) (UniProt Q9NQV7); assay: Binding affinity to PRDM9 (unknown origin) (195 to 415 residues) at 20 uM measured at 60 to 120 secs in presence of SAH by surface plasmon resonance assay; details: time 60-120 sec
[22] = molecular target: Alpha-2B adrenergic receptor (Homo sapiens) (UniProt P18089); assay: Antagonist activity against adrenergic alpha 2b receptor (unknown origin) by Glo Sensor assay; assay type: functional

With `COc1cc(OC)cc(-c2noc(N3CCN(C)C4(CCN(c5ccnc(C)c5)CC4)C3)n2)c1` the inhibition [1] was “inactive”, the Activity [2] was “inactive” and the Activity (HCC1806) was “inactive”. For the same compound, the ΔTm [3] was over 2 °C, the inhibition [4] was “inactive” and the Activity [5] was “inactive”. The Activity (MDA-MB-436) was “inactive”, the Activity (SK-MM-2) was “inactive” and the Activity (HEK-293T [6]) was “Toxic”. For the same compound, the Activity (HEK-293T [7]) was “Toxic”, the Activity [8] was “inactive” and the Activity [9] was “inactive”. The Activity [10] was “inactive”, the Activity (CAL-85-1) was “inactive” and the Activity (MCF7) was “inactive”. For the same compound, the Activity (Spermatocyte [11]) was “Active”, the Activity (RPMI-8226) was “inactive” and the inhibition [12] was “Dose-Dependent Effect”. For the same compound, the inhibition [13] was “Dose-Dependent Effect”, the Activity [14] was “inactive” and the Activity (Spermatocyte [15]) was “Active”. The inhibition [16] was “Active”, the Activity (HEK-293T [17]) was “Non-Toxic” and the inhibition [18] was “Active”. The Activity (HEK-293T [19]) was “Non-Toxic”, the Activity (HCC1143) was “inactive” and the ΔTm [20] was over 2 °C. The Activity [21] was “inactive” and the Activity [22] was “inactive”.
